Series [1] concerns the target Human immunodeficiency virus type 1 reverse transcriptase (Human immunodeficiency virus 1) (UniProt Q72547). The series can be described thus: Inhibition of recombinant HIV1 reverse transcriptase using 234-nt long RNA/18-mer DNA oligonucleotide as template/primer assessed as remaining activity at 50 uM preincubated for 15 mins followed by incubation with template/primer for 40 mins by liquid scintillation counting in presence of alpha[P33]-dCTP relative to control.

For series [2] the target is unchanged. The series can be described thus: Inhibition of recombinant HIV1 reverse transcriptase using 234-nt long RNA/18-mer DNA oligonucleotide as template/primer assessed as remaining activity at 200 uM preincubated for 15 mins followed by incubation with template/primer for 40 mins by liquid scintillation counting in presence of alpha[P33]-dCTP relative to control.

A short description of series [3]: Cytotoxicity against human TZM-bl cells assessed as reduction of cell viability after 48 hrs. It counts as cell-based. Summed up:
(§1)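 Impedance-based real-time viability: U2OS (3.5 × 10^3) or TZM-bl (8.5 × 10^3) cells seeded on electrode plates, compounds in DMSO added 24 h later (final DMSO 0.5%), cell index recorded over a further 48 h. CC50 = concentration lowering cell index by 50% relative to DMSO-only cells.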

Series [4] has as its system Human immunodeficiency virus 1. Nature of the series: Antiviral activity against HIV1 virus-like particles harboring wild type reverse transcriptase infected in human U2OS cells after 24 hrs by Renilla luciferase assay. It counts as functional, organism-based. Summed up:
(§2)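 U2OS cells seeded 5 × 10^4 per well, infected next day with HIV-1 VLPs carrying wt or mutant RT at MOI 0.01 with polybrene 6 μg/mL plus compound; 1 h at 37 °C, washed, compound-containing media 24 h, then compound-free media 24 h. Lysate Gluc activity (Renilla luciferase reagent) normalised to protein.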

Series [5] has as its system Human immunodeficiency virus 1. The series can be described thus: Antiviral activity against HIV1 virus-like particles harboring wild type reverse transcriptase infected in human U2OS cells assessed as remaining viral activity at 50 uM after 24 hrs by Renilla luciferase assay relative to control. It counts as functional. Summed up: as §2
The target in series [6] is Human immunodeficiency virus type 1 reverse transcriptase (Human immunodeficiency virus 1, UniProt Q72547). Nature of the series: Inhibition of HIV1 reverse transcriptase using 234-nt long RNA/18-mer DNA oligonucleotide as template/primer preincubated for 15 mins followed by incubation with template/primer for 40 mins by liquid scintillation counting in presence of alpha[P33]-dCTP. The settings on record: read-out: IC50.

Series [7] in a line: (§3) Cytotoxicity against human U2OS cells assessed as cell viability at 50 uM after 48 hrs relative to control. It counts as cell-based. As to conditions: U2OS cells, read-out: Activity; call rule not given here. Summed up: (§4)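 U2OS cells seeded at 3.5 × 10^3 on electrode plates; after 24 h compound added at a single concentration (final DMSO 0.5%) and impedance cell index followed for 48 h. Graded against DMSO-treated cells: >50% reduction toxic, 20-50% moderately toxic, ≤20% non-toxic.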

Series [8] is described as follows: Cytotoxicity against human U2OS cells assessed as reduction of cell viability after 48 hrs. It counts as cell-based. Put shortly: as §1
A short description of series [9]: (§5) Cytotoxicity against human U2OS cells assessed as cell viability at 5 uM after 48 hrs relative to control. It counts as cell-based. As to conditions: U2OS cells, read-out: Activity. Put shortly: as §4
Series [10] relates to Human immunodeficiency virus 1. The series can be described thus: Antiviral activity against HIV1 virus-like particles harboring wild type reverse transcriptase infected in human U2OS cells assessed as remaining viral activity at 5 uM after 24 hrs by Renilla luciferase assay relative to control. It counts as functional. Summed up:
as §2

Series [11] deals with U2OS. Described as §5. It counts as cell-based. As to conditions: u2os, 48 h, 5 µM. Summed up: as §4
In series [12] the test system is U2OS. Described as §3. It counts as cell-based. The settings on record: u2os, 48 h, 50 µM. Summed up: as §4
The test system of series [13] is Human immunodeficiency virus 1. The series can be described thus: Antiviral activity against HIV1 virion infected in human TZM-bl cells after 48 hrs by firefly luciferase assay. It counts as functional, organism-based. The settings on record: Human immunodeficiency virus 1, TZM-bl, 48 h; read-out: IC50. Summed up: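 TZM-bl cells (LTR-driven firefly luciferase), 5 × 10^4 per well, infected next day with ACH-2-derived HIV-1 stock (PMA-induced; 30 ng p24 per well) plus compound for 2 h at 37 °C; medium then replaced with compound-containing medium for 48 h.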

[14] abbreviates: Human immunodeficiency virus 1, U2OS, 24 h, read-out: IC50.

The structures appear in SMILES notation. Values joined by “and” are separate entries in the source; they are usually repeats but may differ in a detail not shown here. Equal entries are not always repeated.

`Cc1ccc(Nc2nc(NCC3CCCO3)nc(Nc3ccc(C)cc3)n2)cc1` (stereo in doubt; 8(n.p)) [listing 1 of 2 here]: the Activity turned out to be 59% in series [1] and 53% in series [2].
Regarding `Cc1ccc(Nc2nc(NCC3CCCO3)nc(Nc3ccc(C)cc3)n2)cc1` (single isomer, unassigned; isomer 2), in series [3], the CC50 at 48 h is above 50 µM. For the same compound, the half-maximal inhibitory concentration (IC50) in series [4] (u2os, read-out: IC50) was 32 µM.
As for `Cc1c(CCC(=O)NCC(=O)NCC(=O)O)c(=O)oc2c(C)c(O)ccc12`, the Activity in series [5] was 94%; in [1], 92%; in [2], 93%. For the same compound, the IC50 in series [4] (setting [14]) is above 50 µM; in [6], above 200 µM. The viability at 48 h, 50 µM in [7] was determined as 99%. The CC50 at 48 h in [8] was above 50 µM.
With `Cc1ccccc1Nc1nc(N)nc(CN(C)Cc2ccc(F)cc2)n1`, the Activity in series [5] stood at 53%; in series [1], 103%; in [10] it was 151%; in series [2] it was 89%. Moreover, the results for the IC50 in [4] (setting [14]) and in [6] were above 50 µM and above 200 µM, respectively. For the same compound, the viability at 48 h, 5 µM in [9] worked out at 96%. Also, in series [7], the viability at 48 h, 50 µM worked out at 84%. Also, in [8], the CC50 at 48 h is above 50 µM.
Regarding `Nc1c(NCCO)cc(Nc2ccccc2)c2c1C(=O)c1ccccc1C2=O`, the Activity in series [1] came to 90%; in series [10], 111%; in series [2], 66%. The IC50 is above 5 µM in series [4] (setting [14]) and above 200 µM in series [6]. Besides, the viability at 48 h, 5 µM in series [9] came to 99%. Further, in series [7], the viability at 48 h, 50 µM stood at 42%. In addition, the CC50 at 48 h in series [8] is above 5 µM.
As to `CCCn1c(NCCN(CC)CC)nc2c1c(=O)[nH]c(=O)n2C`, the Activity turned out to be 128% in [5], 89% in [1] and 103% in series [2]. Besides, the half-inhibitory concentration (IC50) in series [4] (setting [14]) is above 50 µM; in [6] it was above 200 µM. For the same compound, the viability at 48 h, 50 µM in series [7] worked out at 101%. Also, the CC50 at 48 h in [8] is above 50 µM.
On to `Nc1nc(COC(=O)c2c[nH]c3ccccc23)nc(Cc2ccc(F)cc2)n1`, for which the Activity in [5] came to 118%; in series [1], 86%; in series [2], 87%. Further, the IC50 is above 50 µM in series [4] (setting [14]) and above 200 µM in series [6]. Moreover, the viability at 48 h, 50 µM in [7] was 101%. The CC50 at 48 h in series [8] was above 50 µM.
Take `Cc1ccc(Nc2nc(COc3ccc(Cl)cc3)nc(=N)[nH]2)cc1`: the Activity was 82% in series [5], 79% in series [1], 125% in series [10] and 86% in [2]. Further, the figures for the IC50 in series [4] (setting [14]) and in [6] were above 50 µM and above 200 µM, respectively. Further, in [9], the viability at 48 h, 5 µM amounted to 93%. In addition, the viability at 48 h, 50 µM in series [7] was 76%. Also, in series [8], the cytotoxic concentration (CC50) at 48 h was above 50 µM.
Regarding `Cc1ccc(Nc2nc(Nc3ccc(C)cc3)nc(Nc3ccc(C)cc3)n2)cc1`, the cytotoxic concentration (CC50) at 48 h in [3] and in [8] was above 50 µM throughout. For the same compound, the IC50 result in [4] (u2os) is recorded as “Not Active”.
Regarding `Cc1ccccc1Nc1nc(Cn2ccc(C(F)(F)F)cc2=O)nc(=N)[nH]1`, the Activity in series [5] was 101%; in series [1], 88%; in series [2], 89%. The IC50 in series [4] (setting [14]) was above 50 µM; in [6], above 200 µM. Further, the viability at 48 h, 50 µM in series [7] was determined as 105%. Besides, the cytotoxic concentration (CC50) at 48 h in series [8] is above 50 µM.
As for `Cc1ccc(Nc2nc(NCC3CCCO3)nc(NCC3CCCO3)n2)cc1` (stereo not drawn), the CC50 at 48 h in series [3] and in series [8] was above 50 µM throughout. Moreover, the IC50 result in series [4] (u2os) is “Not Active”.
On to `COc1ccc(Nc2nc(Nc3ccc(OC)cc3)nc(NC3CCCC3)n2)cc1`, for which the Activity stood at 30% in [5], 94% in series [1], 94% in series [10] and 98% in series [2]. The IC50 was above 5 µM in series [4] (setting [14]) and above 200 µM in series [6]. In [9], the viability at 48 h, 5 µM was 87%. Also, the viability at 48 h, 50 µM in series [7] amounted to 67%. In [8], the CC50 at 48 h is above 50 µM.
In the case of `Cc1ccc2[nH]c(=O)c(CN(CCCO)C(=S)NC[C@@H]3CCCO3)cc2c1`, the Activity in series [5] stood at 68%; in series [1] it was 98%; in series [2] it was 108%. Moreover, the IC50 in [4] (setting [14]) is above 50 µM; in [6], above 200 µM. For the same compound, in series [7], the viability at 48 h, 50 µM was found to be 108%. In addition, in [8], the CC50 at 48 h was above 50 µM.
As to `Cc1ccnc2c1NC(=O)c1cccnc1N2C1CC1` [NEVIRAPINE], the CC50 at 48 h in series [3] and in series [8] was above 100 µM in each case. Moreover, the Activity is 13.7% in series [1]; “Non-toxic” in [11]; “Non-toxic” in [12]; 0.5% in series [10]; 9% in [2]. The IC50 in [13] came out at 0.026 µM.
Regarding `O=C1NC(=S)N(CCC2=CCCCC2)C(=O)/C1=C\NCCO`, the results for the Activity in [5], in [1] and in series [2] were 54%, 92% and 78%, respectively. The IC50 is above 50 µM in series [4] (setting [14]) and above 200 µM in [6]. Moreover, in [7], the viability at 48 h, 50 µM turned out to be 98%. Besides, in series [8], the CC50 at 48 h is above 50 µM.
In the case of `CNc1nc(Nc2ccc(C)cc2)nc(Nc2ccc(C)cc2)n1`, the Activity in series [1] is 85% and 86%; in series [11], 91%; in [12] it was 40%; in series [10], 84% and 80%; in series [2], 79% and 82%. Moreover, the IC50 in series [4] (setting [14]) was above 5 µM; in [6], above 200 µM. For the same compound, in [9], the viability at 48 h, 5 µM came out at 96%. Further, the viability at 48 h, 50 µM in [7] worked out at 46%. Further, the CC50 at 48 h in series [8] was above 5 µM.
As for `c1coc(CNc2nc(NCc3ccco3)c3nc(NCc4ccco4)[nH]c3n2)c1`, the results for the Activity in [5], in series [1] and in series [2] were 104%, 92% and 102%, respectively. Moreover, the results for the IC50 in [4] (setting [14]) and in series [6] were above 50 µM and above 200 µM, respectively. In [7], the viability at 48 h, 50 µM was found to be 116%. Besides, the CC50 at 48 h in series [8] is above 50 µM.
Turning to `Cc1ccc(Nc2nc(NCC3CCCO3)nc(Nc3ccc(C)cc3)n2)cc1` (stereo in doubt; 8(n.p)) [listing 2 of 2 here], the figures for the Activity in [5] and in series [10] were 5.2% and 20%, respectively. In addition, the IC50 in series [4] (u2os, read-out: IC50) was found to be 0.33 µM; in series [6] it was 106 µM. For the same compound, the viability at 48 h, 5 µM in [9] was found to be 90%. Moreover, the viability at 48 h, 50 µM in [7] was 66%.
As for `Cc1ccc(Nc2nc(NCC3CCCO3)nc(Nc3ccc(C)cc3)n2)cc1` (single isomer, unassigned; isomer 1), in [4] (u2os, read-out: IC50), the IC50 is 18.2 µM.
As to `CCOC(=O)c1[nH]c2ccc(F)cc2c1NC(=O)NC1CCCCC1`, the Activity in series [5] was determined as 84%; in series [1], 81%; in series [2], 42%. Further, the IC50 in [4] (setting [14]) and in [6] was above 50 µM in each case. In addition, the viability at 48 h, 50 µM in series [7] is 103%. Further, the CC50 at 48 h in series [8] was above 50 µM.
As for `Cc1ccc(Nc2nc(N)nc(COC(=O)c3cnc4ccccc4n3)n2)cc1`, the Activity was determined as 75% in series [5], 82% in [1] and 54% in [2]. Also, the IC50 in series [4] (setting [14]) was above 50 µM; in series [6], above 200 µM. For the same compound, the viability at 48 h, 50 µM in series [7] turned out to be 103%. In addition, the 50% cytotoxic concentration (CC50) at 48 h in series [8] was above 50 µM.

The values above are taken from ChEMBL document CHEMBL3784952, “Design, discovery, modelling, synthesis, and biological evaluation of novel and small, low toxicity s-triazine derivatives as HIV-1 non-nucleoside reverse transcriptase inhibitors” (Bioorg Med Chem, 2016).
